NPY1 pot ag = potentiates or activates human NPY-Y1 receptor | NPY-Y1 expressing cells, potentiator/agonist activation | P25929 | 0.37% of 220,000 active | AID 1304 | activation, % at 3.6 µM; in the data active = activation above about 33%, passing the limit was not always enough;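 also: cells stimulated with NPY at EC10 then isoproterenol at EC100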
Target sequence (P25929 whole entry, looked up): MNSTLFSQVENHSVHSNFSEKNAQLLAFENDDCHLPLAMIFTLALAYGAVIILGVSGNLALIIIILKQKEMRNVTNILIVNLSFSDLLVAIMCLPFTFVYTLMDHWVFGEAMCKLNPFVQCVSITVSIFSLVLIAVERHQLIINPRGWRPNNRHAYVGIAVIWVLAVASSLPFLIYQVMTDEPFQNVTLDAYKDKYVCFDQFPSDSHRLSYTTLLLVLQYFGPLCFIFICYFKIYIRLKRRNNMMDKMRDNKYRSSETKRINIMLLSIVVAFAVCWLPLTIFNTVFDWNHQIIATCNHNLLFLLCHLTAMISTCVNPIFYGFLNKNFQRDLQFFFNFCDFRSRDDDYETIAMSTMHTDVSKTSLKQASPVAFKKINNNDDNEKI
NPY-Y2 antag = NPY-Y2 (human) receptor antagonism; P49146; NPY-Y2 expressing cells, antagonist mode; inhibition, % at 2.7 µM; 0.99% of 140,000 active; AID 793; in the data active = inhibition above about 17%
NPY Y1 blocker = blocks the human neuropeptide Y Y1 receptor. P25929. HEK293-CNG Y1 cells, membrane potential fluorescence; NPY at EC95, then isoproterenol. inhibition, % at 3.6 µM. 1% of 200,000 active;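 active = inhibition above the campaign mean inhibition of all tested compounds plus 3 SD, cut at about 20% in these data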
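System: HEK293 cells with Y1 receptor plus CNG channel / Probe or stimulus: NPY 25 nM then isoproterenol 1 µM plus Ro 20-1724 25 µM / Compound: one concentration, 3.6 µM, in 0.4% DMSO / Schedule: compound incubation 1 h at room temperature, readout 45 min post-stimulation / Measured by: membrane potential fluorescence / Read-out: % inhibition of NPY effect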
Insulin prom inh = TRM-6 insulin promoter activity inhibition | 0.9% of 130,000 active | inhibition, % at 2 µM | TRM-6 cells, insulin promoter-eGFP reporter, imaging; reporter expression induced with tamoxifen | AID 1273;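 active = inhibition above the mean plus 3 SD, with well images judged a real hit on visual review, cut at about 60% in these data, passing the limit was not always enough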
NPY-Y2 PAM-ag = potentiates or activates human NPY-Y2 receptor; P49146; cells expressing NPY-Y2, potentiator/agonist read-out; activation, % at 3.6 µM; 0.45% of 220,000 active; in the data active = activation above about 27%;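 also: cells stimulated with NPY near EC25 plus isoproterenol at EC100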
RAM network inh = blocks the yeast RAM network | S. cerevisiae dse1pr::URA3 reporter, 5-FOA growth OD615, 2 d; analog-sensitive cbk1-as2 kinase mutant strain | inhibition, % at 50 µM | 1.8% of 190,000 active | AID 868;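 active = inhibition above a set limit, 3 SD over mean compound inhibition, cut at about 8.4% in these data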;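 also: inhibition rescues growth on 5-FOA so higher OD means more RAM inhibition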
NPY-Y2 confirm = human NPY-Y2 potentiation or agonism, confirmation. activation, % at 3.6 µM. AID 1539. shares compounds with NPY-Y2 PAM-ag. 20% of 450 active. cell-based NPY-Y2 potentiator/agonist assay; in the data active = activation above about 33%
NPY-Y1 counter = potentiates or activates NPY-Y1, counter-screen for NPY-Y2 hits | shares compounds with NPY-Y2 PAM-ag | activation, % at 3.6 µM | Y1 HEK293-CNG cells, membrane potential fluorescence | 20% of 450 active | AID 1651; in the data active = activation above about 45%;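 also: cells stimulated with submaximal NPY then isoproterenol with phosphodiesterase inhibitor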
NPY-Y1 agonist 2 = activates human NPY-Y1, counter-screen for NPY-Y2 potentiators | shares compounds with NPY-Y2 PAM-ag | HEK293 Y1-CNGC, membrane potential fluorescence, agonism | activation, % at 3.6 µM | AID 1702 | 37% of 450 active;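 active = activation above the mean of DMSO-only control wells plus 3 SD, cut at about 18% in these data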;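 also: cells stimulated with 1 µM isoproterenol plus the PDE inhibitor Ro 20-1724; Y1 agonists lower the membrane potential dye signal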
CNGC inhibitor = counter-screen for NPY-Y2 potentiators: inhibitors of CNG channel activity; 32% of 450 active; inhibition, % at 3.6 µM; HEK293-CNG parental, isoproterenol cAMP, membrane potential fluorescence; AID 1703; shares compounds with NPY-Y2 PAM-ag;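 active = inhibition above the control-well mean plus 3 SD of those wells, cut at about 22% in these data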
Y2 agonist ctr = NPY-Y2 agonism, counter-screen for Y2 potentiators | shares compounds with NPY-Y2 PAM-ag | HEK293 Y2/CNGC cells, membrane potential fluorescence, agonist mode | 56% of 450 active | AID 1710 | activation, % at 3.6 µM;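 active = activation above the mean of solvent-only control wells plus 3 SD, cut at about 10% in these data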;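 also: cells stimulated by isoproterenol with no NPY added so direct agonism is tested; agonism lowers probe fluorescence through less cAMP and CNG channel opening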
Of the large screens only hits and unclear results are named; the others gave an inactive call (follow-up assays come after a bar, where shown). Only some compounds are listed: those with a hit (about 3.8% of all), similar ones and a draw of the others.

CC(=O)Nc1ccc(S(=O)(=O)NCCSCc2c(Cl)cccc2Cl)cc1	NPY-Y2 PAM-ag 36 | NPY-Y2 confirm inactive | NPY-Y1 counter inactive | NPY-Y1 agonist 2 inactive | CNGC inhibitor inactive | Y2 agonist ctr inactive
COC(=O)c1ccc(NC(=O)CN(c2ccc(C)cc2)S(=O)(=O)c2c(C)nn(C)c2C)cc1	NPY-Y2 PAM-ag 40 | NPY-Y2 confirm inactive | NPY-Y1 counter inactive | NPY-Y1 agonist 2 48 | CNGC inhibitor 35 | Y2 agonist ctr 36
Cc1cccc(NS(=O)(=O)c2cccc3nonc23)c1	none (no result: NPY-Y2 antag)
CN1C(=O)/C(=C\c2ccccc2)Sc2ccc(C(=O)N3CCN(c4ccccn4)CC3)cc21	none
CS(=O)(=O)N1CCc2cc(-c3csc(NC(=O)Cc4cccs4)n3)ccc21	NPY-Y2 PAM-ag 36 (no result: Insulin prom inh) | NPY-Y2 confirm inactive | NPY-Y1 counter inactive | NPY-Y1 agonist 2 inactive | CNGC inhibitor inactive | Y2 agonist ctr inactive
O=C1C(Cl)=C(Nc2ccc(O)cc2)C(=O)c2ccccc21	NPY-Y2 PAM-ag 36 (no result: NPY-Y2 antag, NPY Y1 blocker, Insulin prom inh, RAM network inh) | NPY-Y2 confirm inactive | NPY-Y1 counter inactive | NPY-Y1 agonist 2 inactive | CNGC inhibitor 29 | Y2 agonist ctr 33
O=C(Nc1ccccc1Cl)c1c(F)c(F)c(F)c(F)c1F	NPY-Y2 PAM-ag 32 (no result: RAM network inh) | NPY-Y2 confirm inactive | NPY-Y1 counter inactive | NPY-Y1 agonist 2 inactive | CNGC inhibitor inactive | Y2 agonist ctr 16
CC(OC(=O)c1oc2ccccc2c1COc1ccccc1)C(=O)NC(N)=O (stereo not given)	none (no result: NPY-Y2 antag, Insulin prom inh)
CC(NC(=O)Cn1nc(C(=O)O)c2ccccc2c1=O)C12CC3CC(CC(C3)C1)C2 (stereo not given)	none (no result: NPY-Y2 antag, Insulin prom inh)
O=C(CSc1ccc(-c2ccc(Cl)cc2)nn1)N1CCCc2ccccc21	none (no result: Insulin prom inh)
COc1cccc(C2=NOC(C(=O)NC(C)(C)C)C2)c1 (stereo not given)	none (no result: Insulin prom inh)
COc1cccc(/C=C(/C(=O)OCC(=O)NCC2CCCO2)c2ccccc2)c1 (stereo not given)	none (no result: NPY-Y2 antag, Insulin prom inh)
CN(C)S(=O)(=O)c1ccc(Cl)c(NC(=O)CSc2nc3c(cc2C#N)C(=O)CCC3)c1	none
CCN(CC)CC(O)Cn1c2ccccc2c2ccccc21 (stereo not given)	NPY-Y2 PAM-ag 38 | NPY-Y2 confirm 38 | NPY-Y1 counter inactive | NPY-Y1 agonist 2 29 | CNGC inhibitor inactive | Y2 agonist ctr 41
CCOC(=O)c1c(NC(C)=O)sc2c(OCCN(CC)CC)c(Br)ccc12	none (no result: NPY-Y2 antag)
C[C@@H](C(=O)O)[C@H]1C[C@]1(C)[C@H](NC(=O)OCc1ccccc1)c1ccccc1	none
COC(=O)c1ccccc1NC(=O)/C=C/c1ccco1	NPY-Y2 PAM-ag 33 | NPY-Y2 confirm 41 | NPY-Y1 counter 50 | NPY-Y1 agonist 2 56 | CNGC inhibitor 35 | Y2 agonist ctr 48
CCN(CC)CCNC(=O)c1ccc(N2CCCCC2)c(NS(=O)(=O)c2ccc(C)cc2)c1	none
O=C(Nc1ccccc1N1CCOCC1)c1ccc2nc[nH]c2c1	NPY-Y2 PAM-ag 41 (no result: NPY-Y2 antag) | NPY-Y2 confirm inactive | NPY-Y1 counter inactive | NPY-Y1 agonist 2 inactive | CNGC inhibitor inactive | Y2 agonist ctr inactive
CCc1cccc(NC(=O)c2cc(OC)c(OC)c(OC)c2)c1	NPY-Y2 PAM-ag 61 (no result: NPY-Y2 antag) | NPY-Y2 confirm inactive | NPY-Y1 counter inactive | NPY-Y1 agonist 2 inactive | CNGC inhibitor inactive | Y2 agonist ctr inactive
Cc1cc(C(=O)CSc2nnc(-c3ccc(Cl)cc3)n2C)c(C)n1CC1CCCO1 (stereo not given)	none
O=S(=O)(Nc1cccc2ccccc12)c1cccc2nonc12	NPY-Y2 PAM-ag 63 (no result: NPY-Y2 antag, NPY Y1 blocker, Insulin prom inh, RAM network inh) | NPY-Y2 confirm inactive | NPY-Y1 counter inactive | NPY-Y1 agonist 2 inactive | CNGC inhibitor inactive | Y2 agonist ctr inactive
